Activity calls are given as the source filed them.
Legend:
[1] = test system: Mus musculus; test: Anticonvulsant activity in ip dosed Kunming mouse assessed as protection against maximal electroshock-induced seizure after 0.5 hrs; assay type: functional; settings: read-out: MED
In short: (§1)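 Male Kunming mice (20 ± 2.0 g) received ip 30, 100 or 300 mg/kg as a suspension in 0.5% methylcellulose, one to four mice per dose. At 0.5 h and 4.0 h, a 60-Hz, 50-mA current was applied for 0.25 s via corneal electrodes. Protection meant no hindlimb tonic extension. The value is the minimal dose protecting half or more of the mice.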

[2] = test system: Mus musculus; test: Anticonvulsant activity in Kunming mouse assessed as protection against subcutaneous pentylenetetrazole-induced seizure at 300 mg/kg, ip after 0.5 hrs; assay type: functional, organism-based; design: dose 300 mg/kg
In short: (§2)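 Male Kunming mice (20 ± 2.0 g) were given ip doses of 30, 100 or 300 mg/kg in 0.5% methylcellulose, one to four mice per dose. They were then challenged with subcutaneous pentylenetetrazole dissolved in 0.9% saline at 0.5 h and 4.0 h. Protection was the absence of even a threshold seizure (a single clonic spasm lasting at least 5 s). The value is the minimal dose active in half or more of the mice.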

[3] = test system: Mus musculus; test: Anticonvulsant activity in Kunming mouse assessed as protection against maximal electroshock-induced seizure at 300 mg/kg, ip after 4 hrs; assay type: functional, organism-based; design: dose 300 mg/kg; in short: as §1
[4] = test system: Mus musculus; test: Neurotoxicity in Kunming mouse assessed as minimal motor impairment at 300 mg/kg, ip after 0.5 hrs by rotarod test; assay type: toxicity, organism-based; design: dose 300 mg/kg, route intraperitoneal; settings: in vivo
In short: (§3)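 Rotorod screen in trained male Kunming mice dosed ip at 30, 100 or 300 mg/kg in 0.5% methylcellulose, read at 0.5 h and 4.0 h. Mice were placed on a knurled rod 1 in. in diameter turning at 6 rpm. Impairment was failure to stay on the rod for at least 1 min in each of four trials. The value is the minimal dose affecting half or more of the mice.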

[5] = test system: Mus musculus; test: Anticonvulsant activity in Kunming mouse assessed as protection against subcutaneous pentylenetetrazole-induced seizure at 300 mg/kg, ip after 4 hrs; assay type: functional, organism-based; design: dose 300 mg/kg; in short: as §2
[6] = test system: Mus musculus; test: Anticonvulsant activity in ip dosed Kunming mouse assessed as protection against subcutaneous pentylenetetrazole-induced seizure after 4 hrs; assay type: functional; settings: read-out: MED; in short: as §2
[7] = test system: Mus musculus; test: Anticonvulsant activity in ip dosed Kunming mouse assessed as protection against maximal electroshock-induced seizure after 4 hrs; assay type: functional; settings: read-out: MED; in short: as §1
[8] = test system: Mus musculus; test: Anticonvulsant activity in ip dosed Kunming mouse assessed as protection against subcutaneous pentylenetetrazole-induced seizure after 0.5 hrs; assay type: functional; settings: read-out: MED; in short: as §2
[9] = test system: Mus musculus; test: Anticonvulsant activity in Kunming mouse assessed as protection against maximal electroshock-induced seizure at 300 mg/kg, ip after 0.5 hrs; assay type: functional, organism-based; design: dose 300 mg/kg; in short: as §1
[10] = test system: Mus musculus; test: Neurotoxicity in Kunming mouse assessed as minimal motor impairment at 300 mg/kg, ip after 4 hrs by rotarod test; assay type: toxicity, organism-based; design: dose 300 mg/kg, route intraperitoneal; settings: in vivo; in short: as §3
[11] = test system: Mus musculus; test: Anticonvulsant activity in ip dosed Kunming mouse assessed as protection against maximal electroshock-induced seizure; assay type: functional
[12] = test system: Mus musculus; test: Anticonvulsant activity in ip dosed Kunming mouse assessed as protection against subcutaneous pentylenetetrazole-induced seizure; assay type: functional
In short: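 Median effective dose in male Kunming mice, groups of 10, given a range of ip doses until at least three points fell between 10–90% seizure protection.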

[13] = Neurotoxicity in ip dosed Kunming mouse assessed as minimal motor impairment after 0.5 hrs by rotarod test; assay type: toxicity, organism-based; settings: in vivo
[14] = test system: Mus musculus; test: Protective index, ratio of TD50 for ip dosed Kunming mouse to ED50 for ip dosed Kunming mouse by maximal electroshock seizure test; assay type: functional
[15] = test system: Mus musculus; test: Protective index, ratio of TD50 for ip dosed Kunming mouse to ED50 for ip dosed Kunming mouse by subcutaneous pentylenetetrazole induced seizure test; assay type: functional

Q: For `Cc1ccc(N2C(=O)NC3(CC3c3ccc4cccc(OCc5ccccc5)c4n3)C2=O)cc1` (racemic), which minimal effective dose [1] is on record?
A: 100 mg/kg

Q: And the Activity [2]?
A: inactive

Q: What about the Activity [3] of the same molecule?
A: inactive

Q: What about the Activity [4] of the same molecule?
A: Non-toxic

Q: And the Activity [5]?
A: inactive

Q: For `O=C1NC2(CC2c2ccc3cccc(OCc4ccccc4)c3n2)C(=O)N1c1ccc(C(F)(F)F)cc1` (racemic), which minimal effective dose [6] is on record?
A: 300 mg/kg

Q: What about the minimal effective dose [1] of the same molecule?
A: 300 mg/kg

Q: And the Activity [2]?
A: inactive

Q: And the Activity [4]?
A: Non-toxic

Q: And the minimal effective dose [7]?
A: 300 mg/kg

Q: Which minimal effective dose [8] does the source give for `O=C1NC2(CC2c2ccc3cccc(OCc4ccccc4)c3n2)C(=O)N1c1ccc([N+](=O)[O-])cc1` (racemic) here?
A: 300 mg/kg

Q: What about the Activity [4] of the same molecule?
A: Non-toxic

Q: What about the Activity [5] of the same molecule?
A: inactive

Q: What about the Activity [9] of the same molecule?
A: inactive

Q: And the Activity [10]?
A: Non-toxic

Q: And the minimal effective dose [7]?
A: 300 mg/kg

Q: Which ED50 [11] does the source give for `CCC1(c2ccccc2)C(=O)NC(=O)NC1=O` [PHENOBARBITAL] here?
A: 21.8 mg/kg

Q: And the ED50 [12]?
A: 13.2 mg/kg

Q: Which Activity [2] does the source give for `O=C1NC2(CC2c2ccc3cccc(OCc4ccccc4)c3n2)C(=O)N1c1ccccc1` (racemic) here?
A: inactive

Q: What about the MTD at 0.5 h [13] of the same molecule?
A: 300 mg/kg

Q: And the Activity [5]?
A: inactive

Q: What about the Activity [9] of the same molecule?
A: inactive

Q: And the minimal effective dose [7]?
A: 300 mg/kg

Q: What does the source list for `O=C1NC2(CC2c2ccc3cccc(OCc4ccccc4)c3n2)C(=O)N1c1ccc(Cl)cc1` (racemic)?
A: minimal effective dose [1]: 300 mg/kg; Activity [2]: inactive; Activity [3]: inactive; MTD at 0.5 h [13]: 100 mg/kg; Activity [5]: inactive

Q: With `CCC1(C)CC(=O)NC1=O` (stereo not drawn) [ETHOSUXIMIDE] as the molecule, how does the minimal effective dose [8] read?
A: 100 mg/kg

Q: What about the minimal effective dose [6] of the same molecule?
A: 300 mg/kg

Q: What about the Activity [3] of the same molecule?
A: inactive

Q: And the Activity [4]?
A: Non-toxic

Q: What about the Activity [9] of the same molecule?
A: inactive

Q: And the Activity [10]?
A: Non-toxic

Q: Which ED50 [12] does the source give for `CCCC(CCC)C(=O)[O-].[Na+]` [VALPROATE SODIUM] here?
A: 149 mg/kg

Q: Which minimal effective dose [6] does the source give for `CCCCN1C(=O)NC2(CC2c2ccc3cccc(OCc4ccccc4)c3n2)C1=O` (racemic) here?
A: 300 mg/kg

Q: What about the minimal effective dose [1] of the same molecule?
A: 300 mg/kg

Q: What about the Activity [2] of the same molecule?
A: inactive

Q: And the Activity [3]?
A: inactive

Q: And the Activity [4]?
A: Non-toxic

Q: And the Activity [10]?
A: Non-toxic

Q: With `O=C1NC2(CC2c2ccc3cccc(OCc4ccccc4)c3n2)C(=O)N1Cc1ccccc1` (racemic) as the molecule, how does the minimal effective dose [8] read?
A: 300 mg/kg

Q: And the Activity [4]?
A: Non-toxic

Q: And the Activity [5]?
A: inactive

Q: And the Activity [9]?
A: inactive

Q: And the minimal effective dose [7]?
A: 300 mg/kg

Q: With `O=C1NC2(CC2c2ccc3cccc(OCc4ccccc4)c3n2)C(=O)N1C1CCCCC1` (racemic) as the molecule, how does the minimal effective dose [8] read?
A: 300 mg/kg

Q: What about the minimal effective dose [1] of the same molecule?
A: 300 mg/kg

Q: What about the Activity [4] of the same molecule?
A: Non-toxic

Q: What about the Activity [5] of the same molecule?
A: inactive

Q: What about the minimal effective dose [7] of the same molecule?
A: 300 mg/kg

Q: What does the source list for `NC(=O)N1c2ccccc2C=Cc2ccccc21` [CARBAMAZEPINE]?
A: ED50 [11]: 8.8 mg/kg; ED50 [12]: > 100 mg/kg

Q: With `COc1ccc(N2C(=O)NC3(CC3c3ccc4cccc(OCc5ccccc5)c4n3)C2=O)cc1` (racemic) as the molecule, how does the minimal effective dose [8] read?
A: 300 mg/kg

Q: And the minimal effective dose [1]?
A: 30 mg/kg

Q: What about the ED50 [11] of the same molecule?
A: 19.5 mg/kg

Q: What about the Activity [4] of the same molecule?
A: Non-toxic

Q: What about the TD50 at 0.5 h [13] of the same molecule?
A: 433 mg/kg

Q: What about the Activity [5] of the same molecule?
A: inactive

Q: What about the ED50 [12] of the same molecule?
A: 279 mg/kg

Q: And the “Ratio TD50/ED50” value [14]?
A: 22.2

Q: What about the “Ratio TD50/ED50” value [15] of the same molecule?
A: 1.6

Q: What about the Activity [10] of the same molecule?
A: Non-toxic

Q: What about the minimal effective dose [7] of the same molecule?
A: 100 mg/kg

Q: With `CC(C)N1C(=O)NC2(CC2c2ccc3cccc(OCc4ccccc4)c3n2)C1=O` (racemic) as the molecule, how does the minimal effective dose [8] read?
A: 100 mg/kg

Q: And the minimal effective dose [1]?
A: 300 mg/kg

Q: And the Activity [4]?
A: Non-toxic

Q: What about the Activity [5] of the same molecule?
A: inactive

Q: And the Activity [10]?
A: Non-toxic

Q: What about the minimal effective dose [7] of the same molecule?
A: 100 mg/kg

Q: Which results are given for `CN1C(=O)NC2(CC2c2ccc3cccc(OCc4ccccc4)c3n2)C1=O` (racemic)?
A: minimal effective dose [6]: 300 mg/kg; minimal effective dose [1]: 100 mg/kg; Activity [2]: inactive; Activity [3]: inactive; Activity [4]: Non-toxic

Q: Which minimal effective dose [8] does the source give for `O=C1NC2(CC2c2ccc3cccc(OCc4ccccc4)c3n2)C(=O)N1c1cc(Cl)cc(Cl)c1` (racemic) here?
A: 300 mg/kg

Q: And the Activity [3]?
A: inactive

Q: What about the MTD at 0.5 h [13] of the same molecule?
A: 300 mg/kg

Q: And the Activity [5]?
A: inactive

Q: And the Activity [9]?
A: inactive

Q: And the Activity [10]?
A: Non-toxic

Q: Which results are given for `O=C1NC(=O)C(c2ccccc2)(c2ccccc2)N1` [PHENYTOIN]?
A: minimal effective dose [1]: 30 mg/kg; Activity [2]: inactive; Activity [5]: inactive; ED50 [12]: > 300 mg/kg; minimal effective dose [7]: 30 mg/kg

Q: With `O=C1NC2(CC2c2ccc3cccc(OCc4ccccc4)c3n2)C(=O)N1c1ccc(Br)cc1` (racemic) as the molecule, how does the Activity [2] read?
A: inactive

Q: And the MTD at 0.5 h [13]?
A: 100 mg/kg

Q: And the Activity [5]?
A: inactive

Q: What about the Activity [9] of the same molecule?
A: inactive

Q: And the minimal effective dose [7]?
A: 300 mg/kg

Q: With `O=C1NC2(CC2c2ccc3cccc(OCc4ccccc4)c3n2)C(=O)N1c1ccc(F)cc1` (racemic) as the molecule, how does the minimal effective dose [1] read?
A: 300 mg/kg

Q: What about the Activity [2] of the same molecule?
A: inactive

Q: What about the Activity [3] of the same molecule?
A: inactive

Q: What about the Activity [4] of the same molecule?
A: Non-toxic

Q: And the Activity [5]?
A: inactive

Q: Which results are given for `CCC(CO)N1C(=O)NC2(CC2c2ccc3cccc(OCc4ccccc4)c3n2)C1=O` (racemic)?
A: minimal effective dose [8]: 100 mg/kg; minimal effective dose [6]: 300 mg/kg; minimal effective dose [1]: 30 mg/kg; ED50 [11]: 8.6 mg/kg; Activity [4]: Non-toxic; TD50 at 0.5 h [13]: 365 mg/kg; ED50 [12]: 212 mg/kg; Ratio TD50/ED50 [14]: 26.8; Ratio TD50/ED50 [15]: 1.7; Activity [10]: Non-toxic; minimal effective dose [7]: 30 mg/kg

Q: Which results are given for `O=C1NC(=O)C2(CC2c2ccc3cccc(OCc4ccccc4)c3n2)N1` (racemic)?
A: minimal effective dose [8]: 300 mg/kg; minimal effective dose [1]: 300 mg/kg; Activity [3]: inactive; MTD at 0.5 h [13]: 300 mg/kg; Activity [5]: inactive; Activity [10]: Non-toxic

Source: ChEMBL document CHEMBL1932992, “Synthesis and anticonvulsant activity of 1-(8-(benzyloxy)quinolin-2-yl)-6-substituted-4,6-diazaspiro[2,4]heptane-5,7-diones” (Eur J Med Chem, 2012)
